The source of these data is paper PMC7016294 (Acta Pharmaceutica Sinica. B, 2019).

“And” between values parts separate entries of the source, which are not always exact repeats. Equal entries are not always repeated.

The test system of series [1] is peripheral blood lymphocytes. The experiment in a line: Peripheral blood lymphocytes. It counts as in vivo. The conditions noted are these: SD rats, single oral dose (3 mg/kg), 1 week later. Put shortly:
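Male SD rats (6–8 weeks) were randomised and bled (20 μL, tail vein) for a baseline (0 h) lymphocyte count on a haematology analyser. Each received one oral dose of test compound (0.3, 1 or 3 mg/kg, in distilled water) or vehicle. Lymphocytes were counted again at 2, 4, 8, 12, 24, 72, 96, 144 and 168 h; n = 5.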

The nature of series [2]: Heart rate measurement after a single oral dose. The series is classed as in vivo. Particulars: SD rats, single oral dose 10 mg/kg. Put shortly: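 Male SD rats (6–8 weeks) had baseline heart rate taken with a non-invasive rodent blood-pressure/heart-rate meter. They then received a single oral 10 mg/kg dose of test compound in distilled water, or vehicle. Heart rate was re-measured at 2, 4, 8, 12, 24 and 48 h after dosing; n = 5.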

Series [3] has as its system SDS-induced skin irritation. The series is described as follows: SDS-induced acute skin irritation and inflammation mouse model. It counts as in vivo. Particulars: KM mice, MTX 1.5 mg/kg, data not shown. Put shortly:
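Female KM mice had back hair removed and received 200 μL 15% SDS topically once daily for 7 days. From Day 8 they were dosed orally each day for 10 days with test compound (0.3–2.4 mg/kg, in water) or vehicle. On Day 18, skin thickness was measured. Skin was then fixed in 4% paraformaldehyde, cut into 5 μm H&E sections and scored blind (0–3 each) for epidermal thickening, fibroplasia, inflammatory infiltration and vasodilatation; n = 11.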

The target in another series is S1P3 (EDG3) (Homo sapiens, UniProt Q99500). The series is described as follows: β-arrestin assay. It counts as cell-based. In outline: (§1)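 Test compound (DMSO stock), at a range of concentrations, was added for 2 or 4 h at 37 °C. Receptor–β-arrestin recruitment was read as β-galactosidase enzyme-fragment complementation, with chemiluminescence measured after 1 h in detection reagent at room temperature. Activity was computed from the concentration series.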
Chain of S1P3 (EDG3) (Q99500 whole entry, the tested form may be a part): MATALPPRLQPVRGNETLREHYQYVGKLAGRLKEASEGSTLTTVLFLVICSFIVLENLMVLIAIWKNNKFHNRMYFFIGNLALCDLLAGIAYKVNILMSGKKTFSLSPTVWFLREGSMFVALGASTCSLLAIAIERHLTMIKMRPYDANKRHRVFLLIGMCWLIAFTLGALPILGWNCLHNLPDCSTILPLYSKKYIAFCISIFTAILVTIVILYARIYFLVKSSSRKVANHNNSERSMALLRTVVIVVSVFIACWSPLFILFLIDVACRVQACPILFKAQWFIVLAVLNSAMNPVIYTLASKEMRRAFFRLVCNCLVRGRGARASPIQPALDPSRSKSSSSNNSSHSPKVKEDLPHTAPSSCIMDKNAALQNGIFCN

The next series has as its target T1, S1P4 (EDG6) (Homo sapiens, UniProt O95977).
T1 sequence (O95977 1-384): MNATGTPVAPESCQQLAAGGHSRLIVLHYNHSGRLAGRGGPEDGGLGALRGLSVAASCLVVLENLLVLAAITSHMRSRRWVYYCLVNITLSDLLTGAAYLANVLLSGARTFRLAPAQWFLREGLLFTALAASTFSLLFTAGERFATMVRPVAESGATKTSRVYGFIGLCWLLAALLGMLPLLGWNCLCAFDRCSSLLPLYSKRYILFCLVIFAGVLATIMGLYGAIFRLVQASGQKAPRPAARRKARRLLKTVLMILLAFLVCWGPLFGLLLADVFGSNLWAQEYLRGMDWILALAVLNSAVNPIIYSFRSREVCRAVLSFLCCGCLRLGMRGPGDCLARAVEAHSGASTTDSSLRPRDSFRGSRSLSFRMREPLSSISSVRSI
The series is described as follows: β-arrestin assay. The series is classed as cell-based. Put shortly: as §1

Consider `CCCCCCCCc1ccc(CCC(N)(CO)CO)cc1` [FTY720, fingolimod], for which the “Lymphocyte reduction 1 week after one administration” value in series [1] is 26%. Moreover, the “Duration of heart rate decrease” value in series [2] amounted to 12 h. Also, the Heart rate decrease in series [2] (as early as 2 h after treatment, 10 mg/kg) is 22% and 20%.

Regarding `CN(Cc1cnc2nc(N)nc(N)c2n1)c1ccc(C(=O)N[C@@H](CCC(=O)O)C(=O)O)cc1` [MTX, Methotrexate], the “Body weight during treatment” value in series [3] was “started to decline from Day 10”.

As to `CCCCCCCCCCCCC/C=C/[C@@H](O)[C@@H](N)COP(=O)(O)O` [S1P, Sphingosine-1-phosphate], the half-maximal effective concentration (EC50) – broadly, the concentration needed to bring the measured effect to its halfway point – turned out to be 17.7 nM on S1P3 (EDG3) and 49.1 nM on S1P4 (EDG6).
